Results gathered from unrelated publications.
Compare with care: the assays were run in different laboratories.
Target: BDNF/NT-3 growth factors receptor (NTRK2, Homo sapiens, UniProt Q16620)

SMILES | assay | setting | remaining binding
C[C@H]1CCN(c2nccc(-c3cnn4ncccc34)n2)C1 | binding | 1 µM | 61%
Nc1ncc2c(n1)-c1c([nH]c3ccc(C#CC4CC4)cc13)CCCC2 | binding, competition with immobilised ligand | 1 µM | 77%
N[C@@H]1CCN(c2nccc(-c3cnn4ncccc34)n2)C1 | binding | 1 µM | 100%
O=C(Nc1cnc(Oc2ccc(F)cc2)nc1)N1CCc2ncccc2[C@@H]1c1ccc(F)cc1 | cell-free assay, competition with immobilised ligand | 1 µM | 100%
O=C(c1ccc(Nc2ncc(Cl)c(-c3ccc(Cl)s3)n2)cc1)N1CCC(N2CCCC2)CC1 | binding, competition with immobilised ligand | 1 µM | 5.3%
CC1=C(C#N)C(c2ccc3c(c2)c(NC(=O)c2ccccc2C)nn3C)C(C#N)=C(C)N1 | cell-free assay, competition with immobilised ligand | 1 µM | 72%
C=CC(=O)N1CCC(C(=O)NCC(=O)N2CCN(c3nc(-c4cnc(N)nc4C(F)F)nc(N4CCOCC4)n3)CC2)CC1 | binding, competition with immobilised ligand | 1 µM | 89%
CCS(=O)(=O)c1cc2cc(C[C@@](O)(CC(C)(C)c3ccc(F)cc3C(N)=O)C(F)(F)F)[nH]c2cn1 | cell-free assay, competition with immobilised ligand | 1 µM | 84%
c1cncc(-c2cccc(Nc3nccc(NC4CCCCC4)n3)c2)c1 | binding, competition with immobilised ligand | 10 µM | 16%
O=C(NC[C@@H]1[C@H]2CN(C(=O)OCc3cc(C(F)(F)F)cc(C(F)(F)F)c3)C[C@@H]12)c1ccc2[nH]nnc2c1 | cell-free assay, competition with immobilised ligand | 1 µM | 99%
COc1ccnn2ncc(-c3ccnc(N(C)C)n3)c12 | binding | 1 µM | 87%
CCOCCn1cc(C(=O)Nc2ccc(-n3nc(-c4cccnc4)cc3C(F)(F)F)cn2)ccc1=O | cell-free assay, competition with immobilised ligand | 1 µM | 100%
CN(c1nccc(-c2cnn3ncccc23)n1)C1CC1 | binding | 1 µM | 100%
CCN1CCN(Cc2ccc(C(=O)Nc3ccc(C)c(Oc4ccc5c(c4)CC(=O)N5)c3)cc2C(F)(F)F)CC1 | binding, competition with immobilised ligand | 1 µM | 81%
O=C(NCCCN1CCOCC1)c1ccc(Nc2nccc(-c3cc4ccccc4s3)n2)cc1 | binding, competition with immobilised ligand | 1 µM | 69%
CN(C)c1nccc(-c2cnc3ncccn23)n1 | binding | 1 µM | 65%
COc1cnc(Nc2cccc(S(N)(=O)=O)c2)nc1N1CCN(c2ccccc2)CC1 | binding, competition with immobilised ligand | 1 µM | 75%
O=C(NCc1ncc(C(F)(F)F)cc1Cl)c1ccc2c(c1)C1(CCS(=O)(=O)CC1)[C@@H](C1CC1)N2S(=O)(=O)c1ccc(F)cc1 | cell-free assay, competition with immobilised ligand | 1 µM | 71%
O=C(Nc1c[nH]nc1C(=O)NC1CCNCC1)c1cc(F)cc(F)c1 | binding, competition with immobilised ligand | 1 µM | 71%
CC1CCCN1c1nccc(-c2cnn3ncccc23)n1 (stereo not drawn) | binding | 1 µM | 100%
O=C(NCCCN1CCOCC1)c1ccc(Nc2ncc(Cl)c(-c3ccc(Cl)s3)n2)cc1 | binding, competition with immobilised ligand | 1 µM | 15%
